Measurements taken from ChEMBL document CHEMBL1122328, “Hypolipidemic activity of phthalimide derivatives. 2. N-phenylphthalimide and derivatives” (1983).

Experiments:
[1] = tested on: Mus musculus; experiment: Effect on cholesterol from CF1 male mice after 16 days at a dose of 40 (mg/kg/day); assay type: functional
How it was run: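 CF1 male mice dosed ip for 16 days at 10–60 (mg/kg)/day; liver taken and 10% homogenate made in 0.25 M sucrose + 0.001 M EDTA; aliquot extracted by Folch and Bligh–Dyer methods, mg lipid weighed, cholesterol measured by Liebermann–Burchard method; n = 6; % of 1% CMC control.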

[2] = tested on: Mus musculus; experiment: Effect on neutral lipids from CF1 male mice after 16 days at a dose of 10 (mg/kg/day); assay type: functional
How it was run: (§1)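 Dosing was ip in CF₁ male mice (~25 g) for 16 days, with compound suspended in 1% carboxymethylcellulose. Liver was then taken and homogenised to 10% in 0.25 M sucrose with 0.001 M EDTA. Lipid was extracted from a 2 mL aliquot by the Folch and Bligh–Dyer methods and total mg of lipid was weighed. Cholesterol (Liebermann–Burchard), triglycerides (kit), neutral lipids and phospholipids were then measured; N = 6; reported as % of vehicle control.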

[3] = species on record: Mus musculus; experiment: In vitro effect on CF1 male mouse on phosphatidate phosphohydrolase; assay type: functional
[4] = tested on: Mus musculus; experiment: In vitro effect on CF1 male mouse on phosphatidate phosphohydrolase after 16 days at a dose of 10 (mg/kg)/day; assay type: functional
How it was run: (§2)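 In vivo enzyme study. CF₁ male mice were dosed ip for 16 days in 1% CMC, and liver was homogenised to 10% in 0.25 M sucrose with 0.001 M EDTA. Enzymes assayed: acetyl-CoA synthetase as hydroxamate at 540 nm after 30 min at 37 °C; HMG CoA reductase with [1-¹⁴C]acetate in 9000g supernatant for 60 min at 37 °C; fatty acid synthetase with [2-¹⁴C]malonyl-CoA; acyltransferase with [³H]glycerol 3-phosphate and microsomes for 10 min; phosphatidate phosphohydrolase as released phosphate at 820 nm after 30 min. N = 6; reported as % control.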

[5] = tested on: Mus musculus; experiment: In vitro effect on CF1 male mouse on phosphatidate phosphohydrolase after 16 days at a dose of 20 (mg/kg)/day; assay type: functional; how it was run: as §2
[6] = tested on: Mus musculus; experiment: Effect on phospholipids from CF1 male mice after 16 days at a dose of 10 (mg/kg/day); assay type: functional; how it was run: as §1
[7] = tested on: Mus musculus; experiment: Effect on phospholipids from CF1 male mice after 16 days at a dose of 20 (mg/kg/day); assay type: functional; how it was run: as §1
[8] = tested on: Mus musculus; experiment: Effect on triglycerides from CF1 male mice after 16 days at a dose of 40 (mg/kg/day); assay type: functional; how it was run: as §1
[9] = tested on: Mus musculus; experiment: Effect on triglycerides from CF1 male mice after 16 days at a dose of 60 (mg/kg/day); assay type: functional; how it was run: as §1
[10] = tested on: Mus musculus; experiment: Effect on Serum cholesterol levels on Hyperlipidemic induced mice After 14 days dosing.; assay type: functional
How it was run: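 Mice fed atherogenic diet for 2 weeks to raise serum lipids, then given drug at 20 (mg/kg)/day ip for a further 2 weeks; serum cholesterol and triglyceride measured after the diet and after 14 days dosing; n = 6; compared with 1% CMC and diet-only controls; % control.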

[11] = tested on: Mus musculus; experiment: Effect on Serum triglceride levels on CF1 male mice at a dose of 100 (mg/kg)/day after 14 days; assay type: functional
How it was run: (§3)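 CF1 male mice (~25 g), drug suspended in 1% carboxymethylcellulose in water, given ip daily for 16 days; n = 6; vehicle control. Tail-vein blood on days 9 and 16, serum cholesterol by modified Liebermann–Burchard reaction; day-14 serum triglyceride by commercial kit; expressed as % control.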

[12] = tested on: Mus musculus; experiment: Effect on Serum triglceride levels on CF1 male mice at a dose of 12.5 (mg/kg)/day after 14 days; assay type: functional; how it was run: as §3
[13] = tested on: Mus musculus; experiment: In vitro effect on CF1 male mouse onAc-CoA carboxylase after 16 days at a dose of 40 (mg/kg)/day; assay type: functional; details: in the assay text read “In vivo” for “In vitro”
How it was run: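 Mice (CF1 males) given agent ip daily for 16 days in 1% carboxymethylcellulose; liver 10% homogenate in 0.25 M sucrose + 0.001 M EDTA. Acetyl-CoA carboxylase first polymerized 30 min at 37 °C, then incubated 30 min at 37 °C with sodium [14C]bicarbonate (41.0 mCi/mmol); incorporated label counted. Activity as % of vehicle control; N = 6.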

[14] = species on record: Mus musculus; experiment: In vitro effect on CF1 male mouse on Cholesterol side- chain oxidation; assay type: functional
How it was run: (§4)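 In vitro test on 10% CF₁ male mouse liver homogenate (0.25 M sucrose, 0.001 M EDTA) with 2.5 μmol test drug. Assays: acetyl-CoA synthetase and citrate lyase as hydroxamate at 540 nm, 30 min, 37 °C; citrate exchange from [¹⁴C]citrate-loaded mitochondria after 10 min with drug; side-chain oxidation by ¹⁴CO₂ from [26-¹⁴C]cholesterol, 18 h, 37 °C; acetyl-CoA carboxylase by [¹⁴C]bicarbonate fixation after 30 min polymerization then 30 min at 37 °C.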

[15] = species on record: Mus musculus; experiment: In vitro effect on CF1 male mouse on Citrate lyase; assay type: functional; how it was run: as §4
[16] = species on record: Mus musculus; experiment: In vitro effect on CF1 male mouse on Fatty acid synthetase; assay type: functional
[17] = tested on: Mus musculus; experiment: In vitro effect on CF1 male mouse on Fatty acid synthetase after 16 days at a dose of 60 (mg/kg)/day; assay type: functional; how it was run: as §2
[18] = tested on: Mus musculus; experiment: In vitro effect on CF1 male mouse on HMGCoA reductase after 16 days at a dose of 20 (mg/kg)/day; assay type: functional; how it was run: as §2
[19] = species on record: Mus musculus; experiment: In vitro effect on CF1 male mouse on Ac-CoA synthetase; assay type: functional; how it was run: as §4
[20] = tested on: Mus musculus; experiment: In vitro effect on CF1 male mouse on Ac-CoA synthetase after 16 days at a dose of 10 (mg/kg)/day; assay type: functional; details: in the assay text read “In vivo” for “In vitro”; how it was run: as §2
[21] = tested on: Rattus norvegicus; experiment: Effect on low density cholesterol Holtzman rats after 14 days administration; assay type: functional
How it was run: (§5)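 Holtzman male rats (~400 g) given drug at 20 (mg/kg)/day for 14 days; on day 14 blood taken from the abdominal aorta and serum separated by centrifugation at 3500 rpm; lipid and protein content of the lipoprotein fractions measured.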

[22] = tested on: Rattus norvegicus; experiment: Effect on low density neutral lipids Holtzman rats after 14 days administration; assay type: functional; how it was run: as §5
[23] = tested on: Rattus norvegicus; experiment: Effect on very low density Phospholipids Holtzman rats after 14 days administration; assay type: functional
How it was run: (§6)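 Holtzman male rats (~400 g) received drug at 20 (mg/kg)/day for 14 days. On day 14, blood was collected from the abdominal aorta and serum was separated by centrifugation at 3500 rpm. Lipid content of the lipoprotein fractions was then determined.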

[24] = tested on: Rattus norvegicus; experiment: Effect on very low density Triglycerides Holtzman rats after 14 days administration; assay type: functional; how it was run: as §6
[25] = tested on: Rattus norvegicus; experiment: Effect on Chylomicrons of neutral lipids Holtzman rats after 14 days administration; assay type: functional; how it was run: as §5
[26] = tested on: Rattus norvegicus; experiment: Effect on Serum cholesterol levels on Holtzman rats at a dose of 20 (mg/kg)/day after 16 days; assay type: functional
How it was run: (§7)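 Holtzman male rats (~200 g) dosed orally by intubation needle daily for 16 days, drug suspended in 1% carboxymethylcellulose; n = 6; vehicle control. Tail-vein serum cholesterol on days 9 and 16 by modified Liebermann–Burchard reaction; day-14 serum triglyceride by commercial kit; % control.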

[27] = tested on: Rattus norvegicus; experiment: Effect on Serum cholesterol levels on Holtzman rats at a dose of 30 (mg/kg)/day after 16 days; assay type: functional; how it was run: as §7
[28] = tested on: Rattus norvegicus; experiment: Effect on Serum triglceride levels on Holtzman rats at a dose of 30 (mg/kg)/day after 14 days; assay type: functional; how it was run: as §7
[29] = tested on: Rattus norvegicus; experiment: Effect on high density Triglycerides Holtzman rats after 14 days administration; assay type: functional; how it was run: as §5
[30] = tested on: Rattus norvegicus; experiment: Effect on low density Phospholipids Holtzman rats after 14 days administration; assay type: functional; how it was run: as §5
[31] = tested on: Mus musculus; experiment: In vivo effect on CF1 male mouse on Lipid content after 16 days at a dose of 10 (mg/kg)/day

For `CC(=O)c1ccccc1N1C(=O)c2ccccc2C1=O`, the Control [1] was 71%, the Control [2] was 36% and the Control [3] was 65%. It also gave a Control [4] of 85%, a Control [5] of 68% and a Control [6] of 90%. For the same compound, the Control [7] was 163%, the Control [8] was 91% and the Control [9] was 100%. It also gave a Control [10] of 118%, a Control [11] of 59% and a Control [12] of 56%. It also gave a Control [13] of 48%, a Control [14] of 27% and a Control [15] of 62%. For the same compound, the Control [16] was 107%, the Control [17] was 100% and the Control [18] was 81%. The Control [19] was 63%, the Control [20] was 53% and the Control [21] was 57%. For the same compound, the Control [22] was 49%, the Control [23] was 359% and the Control [24] was 46%. It also gave a Control [25] of 50%, a Control [26] of 56% and a Control [27] of 64%. It also gave a Control [28] of 75%, a Control [29] of 63% and a Control [30] of 87%. It also gave a Control [31] of 84%.
